Molecules are shown by their SMILES. pIC50: −log10 of the molar value.

For assay [1], the target named is Phosphatidylinositol 4,5-bisphosphate 3-kinase catalytic subunit alpha isoform (Homo sapiens, UniProt P42336). In words: Inhibition of recombinant PI3K p110alpha using L-alpha-phosphatidylinositol as substrate and [gamma33P]ATP after 60 mins by thin layer chromatographic technique. A digest of the protocol:
(§1)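 In-house recombinant enzyme (0.1 µg) with L-α-phosphatidylinositol in 40 mM Tris-HCl pH 7.4, 200 mM NaCl, 1 mM EDTA; DMSO 1% final. Started with 5 mM MgCl₂, 100 µM ATP plus [γ-³³P]ATP; 1 h at room temperature, stopped with 1 M HCl. Lipids extracted, separated by TLC, phosphorimaged. Nine inhibitor concentrations; two experiments, IC50 averaged.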

Assay [2] deals with Phosphatidylinositol 4,5-bisphosphate 3-kinase catalytic subunit beta isoform (Homo sapiens, UniProt P42338). The assay is described as follows: Inhibition of recombinant PI3K p110beta using L-alpha-phosphatidylinositol as substrate and [gamma33P]ATP after 60 mins by thin layer chromatographic technique. A digest of the protocol: as §1
Assay [3] addresses T1, Phosphatidylinositol 4,5-bisphosphate 3-kinase catalytic subunit delta isoform (Homo sapiens, UniProt O00329).
T1 sequence (O00329 whole entry): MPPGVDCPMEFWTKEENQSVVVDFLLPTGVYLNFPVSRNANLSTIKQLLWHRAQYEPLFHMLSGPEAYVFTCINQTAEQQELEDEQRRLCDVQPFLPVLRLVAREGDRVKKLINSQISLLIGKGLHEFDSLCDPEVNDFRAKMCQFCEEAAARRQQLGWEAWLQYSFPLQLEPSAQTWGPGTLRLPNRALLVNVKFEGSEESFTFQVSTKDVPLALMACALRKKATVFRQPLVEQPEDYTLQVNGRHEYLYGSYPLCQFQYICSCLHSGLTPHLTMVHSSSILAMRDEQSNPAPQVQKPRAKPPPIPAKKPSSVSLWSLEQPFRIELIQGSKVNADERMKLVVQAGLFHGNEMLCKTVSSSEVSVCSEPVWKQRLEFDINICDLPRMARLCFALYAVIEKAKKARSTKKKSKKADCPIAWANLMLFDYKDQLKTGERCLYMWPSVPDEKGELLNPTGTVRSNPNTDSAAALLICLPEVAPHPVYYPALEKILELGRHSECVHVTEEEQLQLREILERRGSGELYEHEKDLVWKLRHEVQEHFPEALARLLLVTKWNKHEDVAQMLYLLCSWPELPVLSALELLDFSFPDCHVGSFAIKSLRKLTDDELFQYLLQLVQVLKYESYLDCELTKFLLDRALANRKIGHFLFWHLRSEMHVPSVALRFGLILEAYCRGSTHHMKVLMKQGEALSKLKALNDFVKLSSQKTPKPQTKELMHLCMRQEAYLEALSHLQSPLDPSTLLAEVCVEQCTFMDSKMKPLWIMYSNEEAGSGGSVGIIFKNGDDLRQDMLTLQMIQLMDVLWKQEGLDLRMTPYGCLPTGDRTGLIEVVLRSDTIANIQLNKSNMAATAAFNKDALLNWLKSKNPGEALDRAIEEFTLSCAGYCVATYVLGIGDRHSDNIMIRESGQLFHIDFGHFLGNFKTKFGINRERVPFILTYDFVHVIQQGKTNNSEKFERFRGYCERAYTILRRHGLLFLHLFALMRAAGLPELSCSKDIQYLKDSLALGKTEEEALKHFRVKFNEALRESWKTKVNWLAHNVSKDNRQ
In words: Inhibition of recombinant PI3K p110delta using L-alpha-phosphatidylinositol as substrate and [gamma33P]ATP after 60 mins by thin layer chromatographic technique. The gist of the method:
as §1

A short description of assay [4]: Cytotoxicity against human NZB5 cells assessed as inhibition of [3H]thymidine incorporation measured after 5 days. It is filed as functional, cell-based. The gist of the method:
(§2)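 Early-passage lines grown in α-MEM with insulin, transferrin, selenite and 5% FBS. Wells seeded with 1000 cells; inhibitor in dilution steps up to a maximum of 20. Five days under 5% O₂/5% CO₂/90% N₂, ³H-thymidine added for the last 6 h. Duplicates per dose; fit y = y₀ + ae^−bx; IC50 = 50% reduction in incorporation.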

Assay [5] is described as follows: Cytotoxicity against human NZOV9 cells harboring PI3K p110alpha Y1021C mutant assessed as inhibition of [3H]thymidine incorporation measured after 5 days. It is filed as functional, cell-based. The gist of the method: as §2

Sequence of Phosphatidylinositol 4,5-bisphosphate 3-kinase catalytic subunit alpha isoform (P42336 whole entry, canonical isoform): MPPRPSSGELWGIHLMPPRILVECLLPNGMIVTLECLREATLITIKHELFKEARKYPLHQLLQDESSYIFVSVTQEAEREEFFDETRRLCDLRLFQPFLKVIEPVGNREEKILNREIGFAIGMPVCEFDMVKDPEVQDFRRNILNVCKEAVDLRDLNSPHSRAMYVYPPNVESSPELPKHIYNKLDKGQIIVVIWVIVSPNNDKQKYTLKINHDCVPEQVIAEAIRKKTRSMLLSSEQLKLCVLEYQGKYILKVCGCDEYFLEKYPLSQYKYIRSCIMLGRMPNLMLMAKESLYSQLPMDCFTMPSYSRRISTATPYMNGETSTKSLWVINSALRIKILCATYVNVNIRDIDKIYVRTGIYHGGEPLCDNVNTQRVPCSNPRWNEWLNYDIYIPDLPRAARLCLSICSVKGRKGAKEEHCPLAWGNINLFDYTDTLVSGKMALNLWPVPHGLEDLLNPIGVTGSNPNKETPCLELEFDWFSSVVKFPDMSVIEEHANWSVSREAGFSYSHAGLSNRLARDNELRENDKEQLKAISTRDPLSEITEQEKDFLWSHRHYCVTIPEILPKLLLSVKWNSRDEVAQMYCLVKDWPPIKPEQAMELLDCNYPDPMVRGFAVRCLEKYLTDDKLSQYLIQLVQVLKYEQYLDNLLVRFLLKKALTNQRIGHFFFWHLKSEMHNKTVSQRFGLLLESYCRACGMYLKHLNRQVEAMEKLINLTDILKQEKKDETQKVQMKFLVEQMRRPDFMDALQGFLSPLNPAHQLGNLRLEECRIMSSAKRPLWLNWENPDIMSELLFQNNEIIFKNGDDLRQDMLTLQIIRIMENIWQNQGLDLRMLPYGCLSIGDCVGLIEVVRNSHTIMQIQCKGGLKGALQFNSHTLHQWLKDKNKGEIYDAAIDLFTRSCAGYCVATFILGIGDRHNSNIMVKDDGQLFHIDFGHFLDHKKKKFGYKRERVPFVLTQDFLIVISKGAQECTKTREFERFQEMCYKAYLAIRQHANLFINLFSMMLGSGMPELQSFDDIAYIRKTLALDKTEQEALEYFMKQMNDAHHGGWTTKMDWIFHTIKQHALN
Sequence of Phosphatidylinositol 4,5-bisphosphate 3-kinase catalytic subunit beta isoform (P42338 whole entry, canonical isoform): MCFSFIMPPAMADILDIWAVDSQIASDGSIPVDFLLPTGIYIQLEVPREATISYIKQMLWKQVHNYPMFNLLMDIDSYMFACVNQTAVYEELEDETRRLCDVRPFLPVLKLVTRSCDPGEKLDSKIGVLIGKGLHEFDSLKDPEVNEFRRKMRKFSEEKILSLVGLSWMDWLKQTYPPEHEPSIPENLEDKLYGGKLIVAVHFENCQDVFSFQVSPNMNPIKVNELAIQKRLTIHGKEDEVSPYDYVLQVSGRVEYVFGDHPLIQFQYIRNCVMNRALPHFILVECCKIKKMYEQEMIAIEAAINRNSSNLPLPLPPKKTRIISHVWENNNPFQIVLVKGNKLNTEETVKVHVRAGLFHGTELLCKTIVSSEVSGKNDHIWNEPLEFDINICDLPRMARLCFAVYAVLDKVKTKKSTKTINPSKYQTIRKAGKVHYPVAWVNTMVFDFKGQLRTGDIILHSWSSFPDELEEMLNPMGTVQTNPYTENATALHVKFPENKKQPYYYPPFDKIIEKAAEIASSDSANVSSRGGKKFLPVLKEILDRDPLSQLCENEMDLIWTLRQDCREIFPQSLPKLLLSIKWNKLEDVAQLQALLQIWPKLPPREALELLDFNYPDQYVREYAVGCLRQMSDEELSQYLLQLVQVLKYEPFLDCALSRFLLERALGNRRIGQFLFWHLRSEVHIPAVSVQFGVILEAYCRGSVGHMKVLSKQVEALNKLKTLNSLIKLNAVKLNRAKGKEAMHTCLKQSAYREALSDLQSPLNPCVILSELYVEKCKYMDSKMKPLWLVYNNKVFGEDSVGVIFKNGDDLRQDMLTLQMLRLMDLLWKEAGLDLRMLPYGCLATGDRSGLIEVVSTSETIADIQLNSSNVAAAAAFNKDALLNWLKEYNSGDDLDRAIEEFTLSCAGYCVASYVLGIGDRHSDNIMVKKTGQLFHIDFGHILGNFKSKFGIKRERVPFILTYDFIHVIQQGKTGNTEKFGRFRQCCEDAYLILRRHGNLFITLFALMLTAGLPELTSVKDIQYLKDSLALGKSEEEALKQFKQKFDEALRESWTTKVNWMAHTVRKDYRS

As for `COC(=O)c1ccc(C)c(S(=O)(=O)N(C)/N=C/c2cnn3ccc(C#N)cc23)c1`, the negative logarithm of the IC50 (pIC50) in assay [1] is 6.00; in assay [2], less than 6.00; in assay [3], 6.40; in assay [4], 5.62; in assay [5], 5.72.

For the compound `Cc1c([N+](=O)[O-])cccc1S(=O)(=O)N(C)/N=C/c1cnn2ccc(C#N)cc12`, the pIC50 in assay [1] is less than 6.00; in assay [2], less than 6.00; in assay [3], less than 6.00; in assay [4] it was less than 4.70; in assay [5] it was less than 4.70.

With `Cc1ccc([N+](=O)[O-])cc1CN(C)/N=C/c1cnn2ccc(C#N)cc12`, the pIC50 in assay [1] is 7.40; in assay [2], 7.10; in assay [3], 7.43; in assay [4], 5.77; in assay [5], 5.72.

`Cc1ccc([N+](=O)[O-])cc1S(=O)(=O)N(CCN1CCOCC1)/N=C/c1cnn2ccc(C#N)cc12`: the pIC50 is 8.35 in assay [1]; 6.64 in assay [2]; 8.00 in assay [3]; 6.30 in assay [4]; 6.27 in assay [5].

Turning to `Cc1ccc(C)c(S(=O)(=O)N(C)/N=C/c2cnn3ccc(C#N)cc23)c1`, the pIC50 in assay [1] was 7.00; in assay [2] it was less than 6.00; in assay [3] it was less than 6.00; in assay [4] it was 5.68; in assay [5] it was 6.06.

Turning to `Cc1ccccc1S(=O)(=O)N(C)/N=C/c1cnn2ccc(C#N)cc12`, the pIC50 was 6.15 in assay [1]; less than 6.00 in assay [2]; 5.70 in assay [3]; less than 4.70 in assay [4]; 4.92 in assay [5].

Take `Cc1ccc(C(=O)O)cc1S(=O)(=O)N(C)/N=C/c1cnn2ccc(C#N)cc12`: the pIC50 was less than 6.00 in assay [1]; less than 6.00 in assay [2]; less than 6.00 in assay [3]; less than 4.70 in assay [4]; less than 4.70 in assay [5].

Regarding `Cc1ccc(F)cc1S(=O)(=O)N(C)/N=C/c1cnn2ccc(C#N)cc12`, the negative-log IC50 (pIC50) in assay [1] was 7.26; in assay [2], 6.26; in assay [3] it was 6.51; in assay [4] it was less than 4.70; in assay [5], 4.85.

Take `Cc1ccc(C#N)cc1S(=O)(=O)N(C)/N=C/c1cnn2ccc(C#N)cc12`: the pIC50 in assay [1] was 8.62; in assay [2], 6.89; in assay [3], 7.23; in assay [4] it was 6.55; in assay [5], 6.68.

Take `Cc1ccc(C(F)(F)F)cc1S(=O)(=O)N(C)/N=C/c1cnn2ccc(C#N)cc12`: the negative-log IC50 (pIC50) in assay [1] was 7.68; in assay [2] it was 7.22; in assay [3], 7.46; in assay [4], 6.01; in assay [5], 5.89.

With `CN(/N=C/c1cnn2ccc(C#N)cc12)S(=O)(=O)c1cc([N+](=O)[O-])ccc1F`, the negative-log IC50 (pIC50) in assay [1] was 8.33; in assay [2], 7.36; in assay [3], 6.92; in assay [4] it was 6.32; in assay [5], 6.40.

In the case of `Cc1ccc([N+](=O)[O-])cc1S(=O)(=O)N(CCN1CCCCC1)/N=C/c1cnn2ccc(C#N)cc12`, the pIC50 is 6.85 in assay [1]; less than 6.00 in assay [2]; 7.05 in assay [3]; 5.96 in assay [4]; 6.31 in assay [5].

Turning to `Cc1ccc(N)cc1S(=O)(=O)N(C)/N=C/c1cnn2ccc(C#N)cc12`, the pIC50 in assay [1], in assay [2] and in assay [3] was less than 6.00 throughout.

Consider `CC(C)c1ccc([N+](=O)[O-])cc1S(=O)(=O)N(C)/N=C/c1cnn2ccc(C#N)cc12`, for which the pIC50 was 8.74 in assay [1]; 6.52 in assay [2]; 7.41 in assay [3]; 6.74 in assay [4]; 6.59 in assay [5].

As to `Cc1ccc(Cl)cc1S(=O)(=O)N(C)/N=C/c1cnn2ccc(C#N)cc12`, the pIC50 in assay [1] was 7.89; in assay [2], 6.44; in assay [3], 6.64; in assay [4], 6.17; in assay [5], 6.27.

In the case of `Cc1ccc([N+](=O)[O-])cc1S(=O)(=O)N(CCN(C)C)/N=C/c1cnn2ccc(C#N)cc12`, the negative-log IC50 (pIC50) in assay [1] is 7.11; in assay [2] it was 6.31; in assay [3], 6.74; in assay [4], 6.44; in assay [5] it was 6.41.

Take `Cc1ccc(Br)cc1S(=O)(=O)N(C)/N=C/c1cnn2ccc(C#N)cc12`: the pIC50 is 7.89 in assay [1]; 6.21 in assay [2]; 6.74 in assay [3]; 6.15 in assay [4]; 6.24 in assay [5].

With `Cc1ccc(NC(=O)C(F)(F)F)cc1S(=O)(=O)N(C)/N=C/c1cnn2ccc(C#N)cc12`, the pIC50 was less than 6.00 in assay [1]; less than 6.00 in assay [2]; less than 6.00 in assay [3]; 5.64 in assay [4]; 5.04 in assay [5].

Take `Cc1ccc([N+](=O)[O-])cc1S(=O)(=O)N(Cc1ccccc1)/N=C/c1cnn2ccc(C#N)cc12`: the pIC50 in assay [1] is 7.57; in assay [2] it was less than 6.00; in assay [3], 7.49; in assay [5] it was 5.60.

For `CCN(CC)CCN(/N=C/c1cnn2ccc(C#N)cc12)S(=O)(=O)c1cc([N+](=O)[O-])ccc1C`, the pIC50 was 7.09 in assay [1]; less than 6.00 in assay [2]; 6.96 in assay [3]; 5.46 in assay [4]; 5.77 in assay [5].

Turning to `Cc1cccc([N+](=O)[O-])c1S(=O)(=O)N(C)/N=C/c1cnn2ccc(C#N)cc12`, the pIC50 in assay [1] was 7.85; in assay [2], 6.47; in assay [3], 7.00; in assay [4], 5.43; in assay [5], 5.12.

Take `CN(/N=C/c1cnn2ccc(C#N)cc12)S(=O)(=O)c1cc([N+](=O)[O-])ccc1Cl`: the negative logarithm of the IC50 (pIC50) in assay [1] was 9.30; in assay [2], 7.19; in assay [3], 7.62; in assay [4] it was 6.06; in assay [5], 6.46.

Take `CCc1ccc([N+](=O)[O-])cc1S(=O)(=O)N(C)/N=C/c1cnn2ccc(C#N)cc12`: the pIC50 in assay [1] is 8.82; in assay [2], 6.55; in assay [3], 7.89; in assay [4], 6.77; in assay [5] it was 7.10.

Turning to `CN(/N=C/c1cnn2ccc(C#N)cc12)C(=O)c1cccc([N+](=O)[O-])c1`, the pIC50 was 7.96 in assay [1]; 7.17 in assay [2]; 7.80 in assay [3]; 5.74 in assay [4]; 5.22 in assay [5].

With `Cc1cc([N+](=O)[O-])ccc1S(=O)(=O)N(C)/N=C/c1cnn2ccc(C#N)cc12`, the negative-log IC50 (pIC50) is 7.19 in assay [1]; less than 6.00 in assay [2]; less than 6.00 in assay [3]; less than 4.70 in assay [4]; less than 4.70 in assay [5].

With `Cc1ccc(S(C)(=O)=O)cc1S(=O)(=O)N(C)/N=C/c1cnn2ccc(C#N)cc12`, the pIC50 in assay [1] is 6.46; in assay [2] it was 6.08; in assay [3] it was 6.70; in assay [4] it was 6.30; in assay [5] it was 6.21.

Take `CC(=O)Nc1ccc(C)c(S(=O)(=O)N(C)/N=C/c2cnn3ccc(C#N)cc23)c1`: the pIC50 is less than 6.00 in assay [1]; less than 6.00 in assay [2]; less than 6.00 in assay [3]; less than 4.70 in assay [4]; less than 4.70 in assay [5].

The values are drawn from ChEMBL document CHEMBL1926530, “Novel pyrazolo[1,5-a]pyridines as p110α-selective PI3 kinase inhibitors: Exploring the benzenesulfonohydrazide SAR” (Bioorg Med Chem, 2012).
